# Reference: ChEMBL document CHEMBL3120090, “High-affinity recognition of HIV-1 frameshift-stimulating RNA alters frameshifting in vitro and interferes with HIV-1 infectivity” (J Med Chem, 2014)
# The source made the active and inactive calls. No cut-off for these calls is given here.
# Experiments:
# [1] = tested on: Human immunodeficiency virus 1; assay: Antiviral activity against HIV-1 NL4-3 assessed as reduction in viral infectivity in human TZM-bl cells at 20 uM after 48 hrs by firefly luciferase reporter gene assay; type: functional; parameters: scale not given: the % may be the effect or the level left
# Outline: (§1)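 Single-round infectivity of VSV-G pseudotyped HIV-1 (pDHIV3-GFP, NL4-3 genes minus nef/env) made in transfected HEK293T producer cells. Compounds added to producers 4 h post-transfection; virions harvested at 24 h, filtered, normalized by p24 ELISA. TZM-bl cells (10,000/well) infected with 500 pg p24/well in triplicate for 48 h; LTR-driven firefly luciferase luminescence read. EC50 derived from concentration series.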
# [2] = Selectivity ratio of KD for yeast tRNA to KD for HIV-1 FSS RNA
# Outline: (§2)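 Ratios of fluorescence-titration KD values (20 mM HEPES, 150 mM NaCl; compound 1 μM): KD for FSS DNA or total yeast tRNA divided by KD for HIV-1 FSS RNA.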
# HEK293FT [3] = assay: Binding affinity to HIV-1 FSS RNA transfected in HEK293FT cells at 50 uM after 36 hrs by Renilla/firefly luciferase reporter gene assay; type: cell-based; details: Human immunodeficiency virus 1
# Outline: (§3)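 HEK293FT cells (1.5 × 10^4/well) transiently transfected with pDualHIV(−1) or in-frame pDualHIV(0) Rluc–FSS–Fluc plasmid (0.2 μg). Compound (0–50 μM) added 5 h later, in triplicate, for 36 h at 37 °C. Fluc/Rluc ratio from lysate, expressed relative to untreated transfected cells (100%). Error is SEM.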
# [4] = tested on: Human immunodeficiency virus 1; assay: Increase in HIV-1 NL4-3 reverse transcriptase p66/51 level at 10 to 40 uM by Western blotting analysis; type: functional, organism-based
# Outline: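 Pseudotyped virions from compound-treated producer cells, equal loads by p24 ELISA, pelleted through 20% sucrose at 100,000g. Western blot for RT and p24. Densitometry of nonsaturated bands gave p160/(p66+p51) and total RT/p24 ratios.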
# [5] = tested on: Human immunodeficiency virus 1; assay: Antiviral activity against HIV-1 NL4-3 infected in TZM-bl cells after 24 hrs
# [6] = tested on: Human immunodeficiency virus 1; assay: Antiviral activity against HIV-1 NL4-3 assessed as reduction in viral infectivity in human TZM-bl cells after 48 hrs by firefly luciferase reporter gene assay; type: functional, organism-based; details: Human immunodeficiency virus 1, NL4-3, TZM-bl; outline: as §1
# [7] = Binding affinity to HIV-1 FSS RNA in 20 mM HEPES buffer by surface plasmon resonance analysis in presence of 150 mM NaCl, 5 mM MgCl2 and 0.005 % tween-20; parameters: species or system Human immunodeficiency virus 1
# Outline: (§4)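 SPR with HIV-1 FSS RNA captured on low-density (~300 RU) and high-density (~1200 RU) chips. Compound flowed at 50 μL/min in 20 mM HEPES, 150 mM NaCl, 5 mM MgCl2, 0.005% Tween-20. 0.5 or 1 M NaCl regeneration as needed. Each concentration injected at least twice. Kinetic constants and KD from individual fits of reference-subtracted sensorgrams.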
# [8] = tested on: Human immunodeficiency virus 1; assay: Binding affinity to HIV-1 FSS RNA in 20 mM HEPES buffer assessed as association rate by surface plasmon resonance analysis in presence of 150 mM NaCl, 5 mM MgCl2 and 0.005 % tween-20; outline: as §4
# [9] = Binding affinity to HIV-1 FSS RNA in 20 mM HEPES buffer assessed as dissociation rate by surface plasmon resonance analysis in presence of 150 mM NaCl, 5 mM MgCl2 and 0.005 % tween-20; parameters: species or system Human immunodeficiency virus 1; outline: as §4
# [10] = Cytotoxicity against HEK293FT cells assessed as cell viability at <60 uM after 24 hrs by WST-1 assay; type: cell-based; details: human
# Outline: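 HEK293FT cells at 80% confluence in DMEM/10% FBS exposed to compound (up to 0.5 mM) or a water control, in triplicate, for 24 h at 37 °C. WST-1 reagent then added for 2 h. Absorbance at 450 minus 690 nm, blank-corrected, plotted against concentration. Error is SD of three measurements.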
# [11] = Binding affinity to HIV-1 FSS RNA after 10 mins by fluorescence titration analysis; parameters: species or system Human immunodeficiency virus 1
# Outline: (§5)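 Solution fluorescence titration in 20 mM HEPES, 150 mM NaCl. Compound at 1 μM, titrated with unlabeled HIV-1 FSS RNA (10 μM stock), FSS DNA or yeast tRNA (40 μM stocks). 10 min equilibration after each addition. Quenching of benzo[g]quinoline fluorescence read in triplicate 1 min apart, corrected for dilution; KD from saturable quenching. Error is SD.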
# [12] = Cellular uptake in nucleus of HEK293FT cells at 50 uM measured for 12 hrs by fluorescence microscopy; type: ADME, cell-based; details: human
# [13] = Selectivity ratio of KD for FSS DNA (unknown origin) to KD for HIV-1 FSS RNA; outline: as §2
# [14] = tested on: Human T-lymphotropic virus 2; assay: Binding affinity to HTLV-2 FSS RNA up to 3 uM by surface plasmon resonance analysis
# [15] = tested on: Human immunodeficiency virus 1; assay: Antiviral activity against HIV-1 NL4-3 assessed as reduction in viral production […] after 24 hrs by fluorescence microscopy; type: functional, organism-based
# Outline: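 HEK293T producer cells transfected with GFP-marked pseudotyped HIV-1 vector plus VSV-G and treated with compound 4 h after transfection. Proviral GFP expression imaged by fluorescence microscopy 24 h after treatment, before virions were harvested.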
# [16] = Cellular uptake in cytoplasm of HEK293FT cells at 50 uM measured for 12 hrs by fluorescence microscopy; type: ADME, cell-based; details: human
# [17] = tested on: Human immunodeficiency virus 1; assay: Binding affinity to HIV-1 FSS RNA in HBS buffer at pH 7.4 assessed as association rate by surface plasmon resonance analysis
# Outline: (§6)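 RNA captured on SPR chips at low (~300 RU) and high (~1200 RU) density, each measured once. Compound flowed in HBS (0.01 M HEPES, 0.150 M NaCl, pH 7.4) at 60 μL/min over at least five concentrations, each injected at least twice. A 20 s 0.5 or 1 M NaCl pulse regenerated the chip where needed. Reference-subtracted, blank-corrected sensorgrams (association plus dissociation) were globally fit to 1:1 Langmuir; error is standard error of the fit.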
# HEK293FT [18] = assay: Binding affinity to HTLV-2 FSS RNA transfected in HEK293FT cells at 1 to 50 uM after 36 hrs by Renilla/firefly luciferase reporter gene assay; type: cell-based; details: Human T-lymphotropic virus 2
# Outline: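 HEK293FT cells transiently transfected with pDualHTLV-2(−1) (Fluc made only via −1 frameshift at the HTLV-2 site) and treated 5 h later with compound (0–50 μM) in triplicate for 36 h at 37 °C. Fluc/Rluc ratio from lysate, relative to untreated transfected cells. Error is SEM.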
# [19] = Binding affinity to yeast tRNA after 10 mins by fluorescence titration analysis; parameters: species or system Saccharomyces cerevisiae; outline: as §5
# [20] = Binding affinity to FSS DNA (unknown origin) after 10 mins by fluorescence titration analysis; outline: as §5
# [21] = Binding affinity to HIV-1 FSS RNA in HBS buffer at pH 7.4 by surface plasmon resonance analysis; parameters: species or system Human immunodeficiency virus 1; outline: as §6
# HEK293FT [22] = assay: Binding affinity to HIV-1 FSS RNA transfected in HEK293FT cells after 36 hrs by Renilla/firefly luciferase reporter gene assay; type: cell-based; details: Human immunodeficiency virus 1; outline: as §3
# [23] = (§7) Binding affinity to HIV-1 FSS RNA in HBS buffer at pH 7.4 assessed as dissociation rate by surface plasmon resonance analysis; parameters: species or system Human immunodeficiency virus 1; outline: as §6
# [24] = tested on: Human immunodeficiency virus 1; assay: Antiviral activity against HIV-1 NL4-3 assessed as reduction in viral infectivity in human TZM-bl cells at 40 uM after 48 hrs by firefly luciferase reporter gene assay; type: functional; parameters: scale not given: the % may be the effect or the level left
# [25] = Binding affinity to HIV-1 FSS RNA; parameters: species or system Human immunodeficiency virus 1
# [26] = tested on: Human immunodeficiency virus 1; assay: as §7; outline: as §6
Compound,Ratio [2],Activity (HEK293FT [3]),Activity [4],Activity [5],EC50 [6] [nM],Kd [7] [nM],Ka [8] [×10⁴ /M/s],Kd [9] [×10⁻³ /s],Activity [10],Kd [11] [nM],Drug uptake [12],Activity [14],Activity [15],Drug uptake [16],Ka [17] [×10⁴ /M/s],Activity (HEK293FT [18]),Kd [19] [nM],Kd [20] [nM],Kd ([21]; read-out: Kd) [nM],Activity (HEK293FT [22]),other results
CCc1nc2cc3ccccc3cc2cc1C(=O)N[C@@H](C/C=C\C[C@H](NC(=O)c1cc2cc3ccccc3cc2nc1CC)C(=O)N1CCC[C@H]1C(=O)N[C@@H](Cc1ccccc1)C(=O)NCCCN)C(=O)N1CCC[C@H]1C(=O)N[C@@H](Cc1ccccc1)C(=O)NCCCN,5,> 50%,Active,Active,3900,71,2.17,1.35,Non-toxic,66,Active,inactive,Dose-dependent effect,Active,4.25,inactive,334,265,102,Dose-dependent effect,Activity [1]: >90%; Ratio [13]: 4; Dissociation rate constant (koff) [23]: 4.11 ×10⁻³ /s
CCc1nc2cc3ccccc3cc2cc1C(=O)N[C@@H](C/C=C/C[C@H](NC(=O)c1cc2cc3ccccc3cc2nc1CC)C(=O)N1CCC[C@H]1C(=O)N[C@@H](Cc1ccccc1)C(=O)NCCCN)C(=O)N1CCC[C@H]1C(=O)N[C@@H](Cc1ccccc1)C(=O)NCCCN,2.14,> 50%,Active,Active,25600,96,3.68,3.46,Non-toxic,101,Active,inactive,Dose-dependent effect,Active,3.99,inactive,217,118,89,Dose-dependent effect,Activity [24]: >90%; Dissociation rate constant (koff) [23]: 3.75 ×10⁻³ /s
CC(C)(C)NC(=O)[C@@H]1CN(Cc2cccnc2)CCN1C[C@@H](O)C[C@@H](Cc1ccccc1)C(=O)N[C@H]1c2ccccc2C[C@H]1O [INDINAVIR],,,,,14.8,,,,,,,,,,,,,,,,
CN(C)CCCNC(=N)c1ccc(C(=N)NCCCN(C)C)cc1,,,,,,,,,,,,,,,,,,,,,Kd [25]: 360000 nM
NCCCNC(=O)[C@H](Cc1ccccc1)NC(=O)[C@@H]1CCCN1C(=O)[C@@H](N)C/C=C/C[C@H](N)C(=O)N1CCC[C@H]1C(=O)N[C@@H](Cc1ccccc1)C(=O)NCCCN,,inactive,,,,,,,,,,inactive,,,,,,,,inactive,Activity [24]: Active; Activity [17]: inactive; Kd [21]: Not Active; Activity [26]: inactive
